Assay results from ChEMBL document CHEMBL1131450, “Synthesis and antitumor evaluation of 2,5-disubstituted-indazolo[4, 3-gh]isoquinolin-6(2H)-ones (9-aza-anthrapyrazoles)” (J Med Chem, 1998).
Converted amounts (≈) assume the structure as drawn.

Assays:
LoVo [1] = experiment: In vitro cytotoxicity on human colon adenocarcinoma (LoVo ) tumor cell line.; type: functional, cell-based
MX1 [2] = experiment: Antitumor activity was measured on MX-1 human mammary carcinoma cells. TWI%=tumor weight inhibition. Optimal dose at 13.5 mg/kg/day; type: functional
P388 [3] = experiment: In vivo antitumor activity was measured on systemic P388 murine leukemia cells. Optimal dose at 13.5 mg/kg/day; type: functional, Mus musculus
Procedure, shortened: (§1)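 CD2F1 male mice given 10⁶ P388 leukemia cells iv (day 0); drug given iv on days 1, 4 and 7. Survival expressed as T/C% = median survival time of treated / median survival of controls × 100, reported at optimal dose (mg/kg/day) or maximum tested dose.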

LoVo [4] = experiment: Resistance index measured as the ratio of IC50 of LoVo/Dx cell line to that of LoVo cell line.; type: functional, Homo sapiens
LoVo/Dx (Homo sapiens) = experiment: cells
MX1 [5] = experiment: In vivo antitumor activity was measured on MX-1 human mammary carcinoma cells. TWI%=tumor weight inhibition. Optimal dose 120 mg/kg/day.; type: functional
P388 [6] = experiment: In vivo antitumor activity was measured on systemic P388 murine leukemia cells. Optimal dose 90 mg/kg/day.; type: functional, Mus musculus; procedure, shortened: as §1
MX1 [7] = experiment: In vivo antitumor activity was measured on MX-1 human mammary carcinoma cells. TWI%=tumor weight inhibition. Optimal dose 11 mg/kg/day.; type: functional
P388 [8] = experiment: In vivo antitumor activity was measured on systemic P388 murine leukemia cells. Optimal dose 9 mg/kg/day.; type: functional, Mus musculus; procedure, shortened: as §1
MX1 [9] = experiment: In vivo antitumor activity was measured on MX-1 human mammary carcinoma cells. TWI%=tumor weight inhibition. Optimal dose 4.5 mg/kg/day.; type: functional
P388 [10] = experiment: In vivo antitumor activity was measured on systemic P388 murine leukemia cells. Optimal dose 2 mg/kg/day.; type: functional, Mus musculus; procedure, shortened: as §1
P388 [11] = experiment: In vivo antitumor activity was measured on systemic P388 murine leukemia cells. Optimal dose 40 mg/kg/day.; type: functional, Mus musculus; conditions: in the assay text read “6 mg/kg/day” for “40 mg/kg/day”; procedure, shortened: as §1

Compound: Cl.Cl.O=C1c2c(O)cccc2-c2nn(CCNCCO)c3ccc(NCCNCCO)c1c23
- IC50 (LoVo [1]): 0.053 µg/mL
- TWI (MX1 [2]): 95%
- T/C (P388 [3]): 147%
- RI (LoVo [4]): 840
- IC50 (LoVo/Dx (Homo sapiens)): 44.5 µg/mL

Compound: O=C1c2ccncc2-c2nn(CCNCCO)c3ccc(NCCO)c1c23
- IC50 (LoVo [1]): 53.1 µg/mL (≈ 145 µM)
- TWI (MX1 [5]): 49%
- T/C (P388 [6]): 113%
- RI (LoVo [4]): >1.9
- IC50 (LoVo/Dx (Homo sapiens)): > 100 µg/mL

Compound: CN(C)CCNc1ccc2c3c(nn2CCN)-c2cnccc2C(=O)c13
- IC50 (LoVo [1]): 0.3 µg/mL (≈ 0.856 µM)
- TWI (MX1 [7]): 80%
- T/C (P388 [8]): 231%
- RI (LoVo [4]): 53
- IC50 (LoVo/Dx (Homo sapiens)): 15.9 µg/mL (≈ 45.4 µM)

Compound: CN(C)CCn1nc2c3c(c(NCCN)ccc31)C(=O)c1ccncc1-2
- IC50 (LoVo [1]): 0.16 µg/mL (≈ 0.457 µM)
- TWI (MX1 [9]): 87%
- T/C (P388 [10]): 213%
- RI (LoVo [4]): 27
- IC50 (LoVo/Dx (Homo sapiens)): 4.3 µg/mL (≈ 12.3 µM)

Compound: CNCCn1nc2c3c(c(NCCNCCO)ccc31)C(=O)c1ccncc1-2
- IC50 (LoVo [1]): 0.29 µg/mL (≈ 0.762 µM)
- T/C (P388 [11]): 181%
- RI (LoVo [4]): 109
- IC50 (LoVo/Dx (Homo sapiens)): 31.6 µg/mL (≈ 83.1 µM)
